# Data reported in publication PMC7313255 (Biology of Reproduction, 2020).
# “And” between values parts separate entries of the source, which are not always exact repeats. Equal values may be shown once. Where a name gives a salt, the structure may show the parent alone. Read-outs that look alike come from different tables or passages of the source. Positions of bridges follow the written chain, without caps; N, C: chain ends. Non-standard residues stand in square brackets, D forms with d. Residues, ends and D or L forms follow the SMILES beside them. Orn = NCCC[C@H](N)C(=O)O; Mpa = O=C(O)CCS
# Legend:
# [1] = cited from earlier work
# cloned human V1AR = conditions: read-out: Ki (affinity), cloned human V1AR; two literature values; cited from earlier work
# [2] = sheep, epitheliochoral placenta; cited from earlier work
# [3] = up to 2.5 mg barusiban/kg body weight/day from day 85 of gestation until delivery; cited from earlier work
# [4] = Placental transfer in rabbits; format: in vivo, New Zealand white rabbits; conditions: rabbit
# In short: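 Pregnant rabbits (5–6 months, 3.0–4.4 kg) given the radiolabelled test compound by ear-vein bolus daily on gestation days 24–30: mean 3.01 mg/kg, 522 kBq/kg, in 0.9% saline. Three dams per time point killed by barbiturate at 10 min, 1, 3 and 10 h after dosing. Maternal ear-artery blood taken; from one fetus per sex, cardiac blood and tissues taken. Liquid scintillation counting; levels expressed as % of maternal peak.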
# [5] = quantitative whole-body autoradiography; format: in vivo; conditions: rat; all sampling times; limit of quantitation 40 pmoles/g; unpublished data
# [6] = Placental transfer in cynomolgus monkeys; format: in vivo, cynomolgus monkeys (Macaca fascicularis); conditions: cynomolgus monkey
# In short: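 Three pregnant monkeys, gestation day 150 ± 1. Test compound infused intravenously (saphenous vein) over 2 h to 300 µg/kg in 5 mL/kg, from a 10 mg/mL stock in 0.04 M acetate pH 4.3 diluted in saline. Maternal brachial plasma taken pre-dose, 1 and 2 h. Umbilical venous plasma and amniotic fluid taken at C-section under ketamine/xylazine. Plasma measured by RIA, amniotic fluid by LC-MS/MS; paired t-test.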
# [7] = system: oxytocin-induced uterine contractions; conditions: cited from earlier work
# [8] = cited from earlier work; remark: listed apart in the source
# [9] = format: in vitro ADME, human
# In short: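 Term placentas (39–41 weeks, no chorioamnionitis) perfused ex vivo as double-sided open cotyledon at 36.5 °C; fetal flow 2 mL/min, maternal 10 mL/min. Test compound 1.2 µM (1 µg/mL) in perfusate with antipyrine 531 µM co-infused. Fetal venous samples at 1–120 min; Evans blue integrity check. LC-MS/MS for test compound, spectrophotometry for antipyrine; trapezoidal AUC ratio; mean ± SD.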
# [10] = quantitative whole-body autoradiography; format: in vivo; conditions: marmoset; normally below the limit of quantification; unpublished data
# [11] = system: vasopressin-induced contractions of isolated term-pregnant human myometrium; conditions: cited from earlier work
smiles,measurement,setting,value
CC(NCCc1ccc(O)cc1)C(O)c1ccc(O)cc1 (centres unmarked) [ritodrine hydrochloride],placental transfer,"[1]; in humans, long-term treatment",70%
same,placental transfer,"[1]; in humans, short-term treatment",26%
CCOc1ccc(C[C@H]2NC(=O)CCSSC[C@@H](C(=O)N3CCC[C@H]3C(=O)N[C@@H](CCCN)C(=O)NCC(N)=O)NC(=O)[C@H](CC(N)=O)NC(=O)[C@H]([C@@H](C)O)NC(=O)[C@H]([C@@H](C)CC)NC2=O)cc1 [atosiban] ([Mpa][dY](Et)ITNCP[Orn]G-NH2; disulfide 1-6 (inferred); C-terminus assumed),Ki,cloned human V1AR,3.5 nM and 4.7 nM
same,placental transfer,[2],could not be detected
same,placental transfer,"[1]; in vivo, pregnant women at term",12%
CC[C@@H](C)[C@@H]1NC(=O)[C@H]([C@@H](C)CC)NC(=O)[C@@H](Cc2c[nH]c3ccccc23)NC(=O)CCSCC[C@@H](C(=O)N(C)[C@H](CO)CCCN)NC(=O)[C@H](CC(N)=O)NC1=O [barusiban],effects in the mother or offspring,[3],no barusiban-related effects
same,barusiban level in other fetal tissues as % of the maternal blood,"[4]; 10 min post-dose, or less than LLOQ",< 1%
same,barusiban in most fetal tissue samples as % of the maternal peak blood level,"[4]; 1 h post-dose, or less than LLOQ",less than 1%
same,fetal blood barusiban as % of that after 10 min,[4]; 1 h post-dose,79.3%
same,fetal blood barusiban as % of the peak maternal level,[4]; 1 h post-dose,4.2%
same,fetal plasma barusiban as % of the peak maternal level,[4]; 1 h post-dose,5.0%
same,maternal blood barusiban as % of the maximum level,[4]; 1 h post-dose,32.8%
same,maternal plasma barusiban as % of the maximum level,[4]; 1 h post-dose,35.2%
same,maternal blood barusiban as % of its maximum level,[4]; 3 h post-dose,6.1%
same,maternal plasma barusiban as % of its maximum level,[4]; 3 h post-dose,7.9%
same,fetal adrenal barusiban as % of the maximal maternal blood level,"[4]; 10 h post-dose, one adrenal",12.0%
same,barusiban in all other fetal tissues as % of peak maternal blood level,"[4]; 10 h post-dose, or less than LLOQ",less than 1%
same,amniotic fluid barusiban as % of the maximal maternal blood level,[4]; 10 h post-dose,5.7%
same,fetal blood barusiban as % of initial maternal level,[4]; 10 h post-dose,less than 2%
same,fetal plasma barusiban as % of initial maternal level,[4]; 10 h post-dose,less than 3%
same,maternal blood barusiban as % of the first determination,[4]; 10 h post-dose,less than 1%
same,maternal plasma barusiban as % of the first determination,[4]; 10 h post-dose,less than 2%
same,barusiban in the fetuses (QWBA),[5],< 40 pmol/g
same,increase of maternal plasma barusiban from 1 h to 2 h,[6]; individual values of two animals,40.4% and 54.6%
same,mean amniotic barusiban at C-section as % of the maternal plasma after 2 h,"[6]; iv infusion 2 h to 300 μg/kg, n = 3",1.9%
same,decrease of maternal plasma barusiban from 1 h to 2 h,[6]; third animal,5.0%
same,reduction of induced uterine contractions compared with fenoterol,[7]; cynomolgus monkey,more effective than fenoterol
same,reduction of oxytocin-induced uterine contractions compared with atosiban,"[7]; pregnant cynomolgus monkey, action also longer lasting",more potent
same,effect over the placebo group (women who did not deliver within 48 h),[8]; Phase II clinical trial,did not demonstrate a statistically significant effect
same,fetal and neonatal adverse events with maternal barusiban,"[8]; clinical study, did not differ from placebo",very low level of fetal and neonatal adverse events
same,AUC ratio of barusiban to antipyrine,"[9]; ex vivo perfused human cotyledon, mean of ratios ± SD, n = 13, SD",36 ± 11%
same,radioactivity in fetal brain (QWBA),[10],< 12 pmoles/g tissue
same,effect on vasopressin-induced contractions,[11],practically no effect
"Cc1cc(=O)n(-c2ccccc2)n1C [antipyrine, reference compound]",transfer of antipyrine relative to barusiban,"[9]; human placental single cotyledon, comparator",approximately three times greater
O=S(=O)([O-])[O-].[Mg+2] [MgSO4],placental transfer,[1]; in humans,up to 100%
